TRPC4 inh: inhibitors of mouse TRPC4 channel; Q9QUQ5; HEK293 TRPC4beta/mu-opioid, DAMGO-evoked Fluo4 calcium flux; hits give low values; B-score at 10 µM; actives 0.39% (n = 300,000);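 active = B-score over 3 SD under the library average, no early fluorescence shift, positive overall ratio signal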
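Assay system: HEK293 cells with stable TRPC4beta plus mu-opioid receptor expression. Dosing: single dose. Measured by: Fluo4 Ca2+ flux fluorescence. Also added: DAMGO in two steps, submaximal then maximal. Read-out: B score from integrated Fluo4 fluorescence ratio.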
TRPC4 potent: allosteric potentiators of mouse TRPC4 channel | HEK293 TRPC4beta/mu-opioid, DAMGO EC20, Fluo-4 Ca2+ flux; hits give high values | B-score at 10 µM | actives 0.42% (n = 310,000) | AID 2227;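 active = B-score of calcium response area above 5 SD of library B-scores, with initial fluorescence ratio within 5 SD of library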
TRPC4 act: activators of mouse TRPC4 channel; Q9QUQ5; AID 2237; HEK293 TRPC4beta/mu-opioid, Fluo4 calcium fluorescence; hits give high values; B-score at 10 µM; actives 0.49% (n = 310,000);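 active = B-score above 5 SD of library B-scores, and initial fluorescence ratio not above library mean plus 5 SD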;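 note: positive B-score marks a calcium rise read as TRPC4 activation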
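Material: HEK293 stable line with TRPC4beta plus mu-opioid receptor; technique: Fluo4 calcium-sensitive dye fluorescence, kinetic, 1 Hz baseline; timing: Fluo4 dye loading 45 min at room temperature, 110 s recording; controls: assay buffer as low control, maximal DAMGO as high control; read-out: integrated baseline-normalised fluorescence ratio, converted to per-well B score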
TRPC6 activator: mouse TRPC6 channel activation | Q61143 | B-score at 10 µM | actives 0.13% (n = 310,000) | HEK293-TRPC6 membrane potential dye fluorescence; hits give high values;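 active = B-score of the integrated fluorescence ratio above library mean plus 3 SD, and starting fluorescence ratio within library mean plus 5 SD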;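 note: higher score means more depolarization so channel activation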
Target sequence (Q61143 whole entry, looked up): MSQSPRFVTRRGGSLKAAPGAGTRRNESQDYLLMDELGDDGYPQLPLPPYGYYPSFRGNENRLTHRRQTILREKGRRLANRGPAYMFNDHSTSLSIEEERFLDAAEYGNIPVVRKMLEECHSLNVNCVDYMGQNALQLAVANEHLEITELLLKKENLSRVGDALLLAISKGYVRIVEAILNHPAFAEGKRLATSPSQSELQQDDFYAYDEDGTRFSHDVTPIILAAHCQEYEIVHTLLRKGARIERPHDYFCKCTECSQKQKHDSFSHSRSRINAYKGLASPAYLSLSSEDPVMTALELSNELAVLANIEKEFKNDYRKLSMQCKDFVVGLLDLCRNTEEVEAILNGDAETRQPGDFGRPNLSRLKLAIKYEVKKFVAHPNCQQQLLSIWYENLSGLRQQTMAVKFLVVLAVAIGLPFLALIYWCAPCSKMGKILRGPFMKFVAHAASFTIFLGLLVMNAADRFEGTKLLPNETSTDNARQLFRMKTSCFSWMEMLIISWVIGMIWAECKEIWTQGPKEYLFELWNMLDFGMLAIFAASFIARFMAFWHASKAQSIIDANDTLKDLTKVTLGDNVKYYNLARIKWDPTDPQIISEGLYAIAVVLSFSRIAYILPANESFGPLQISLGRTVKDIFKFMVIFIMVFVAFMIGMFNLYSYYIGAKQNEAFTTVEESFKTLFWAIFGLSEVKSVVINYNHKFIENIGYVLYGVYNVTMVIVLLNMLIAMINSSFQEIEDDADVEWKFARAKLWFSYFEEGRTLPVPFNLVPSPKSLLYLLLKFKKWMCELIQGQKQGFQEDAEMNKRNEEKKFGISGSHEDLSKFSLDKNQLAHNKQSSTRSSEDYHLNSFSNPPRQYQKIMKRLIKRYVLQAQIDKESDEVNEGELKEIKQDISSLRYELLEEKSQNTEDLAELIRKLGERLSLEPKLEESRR
TRPC6 inh: inhibitors of mouse TRPC6 channel; Q61143; HEK293-TRPC6, membrane potential dye, ACh-evoked depolarization; hits give low values; B-score at 10 µM; actives 1.1% (n = 310,000); AID 2553;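 active = B-score under library mean minus 3 SD, initial fluorescence not abnormally high, positive integrated signal ratio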;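 note: B-score derived from integrated fluorescence ratio over the kinetic read; more negative B-score means stronger inhibition of depolarization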
TRPC4 spec 2: second selectivity test of TRPC6 inhibitors: effect on mouse TRPC4; shares compounds with TRPC6 inh; HEK293 TRPC4/MOR, membrane potential dye fluorescence; channel activated by saturating DAMGO dose; inhibition, % at 10 µM; actives 42% (n = 920);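 active = compounds whose fluorescence signal differed from control wells by over 3 SD, either direction, in both duplicate plates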
TRPC4 spec: selectivity of TRPC6 inhibitors: effect on mouse TRPC4; activity change, negative = inhibition, % at 10 µM; shares compounds with TRPC6 inh; actives 61% (n = 920); HEK293 TRPC4/mu-opioid, membrane potential fluorescence;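 active = rise or fall in signal beyond 3 SD of buffer-only wells in both replicate plates, either sign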;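 note: integrated kinetic ratio of fluorescence range over baseline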
HEK293 MPD ctr 2-1: parental HEK293 nonspecific activity of TRPC6 inhibitors, second screen; shares compounds with TRPC6 inh; parental HEK293 membrane potential dye fluorescence; maximal acetylcholine challenge after compound addition; signal change vs control, % at 10 µM; actives 31% (n = 920); AID 2779;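 active = membrane potential signal moving either way by over 3 SD of the maximum-effect control, in both duplicate plates, meaning non-specific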
HEK293 MPD ctr-1: counter-screen for TRPC6 inhibitors: effect in parental HEK293 cells; shares compounds with TRPC6 inh; parental HEK293 membrane potential dye fluorescence; membrane potential signal change, % at 10 µM; actives 60% (n = 920); AID 2780;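 active = membrane potential signal shifting up or down by more than 3 SD of buffer-only wells, on both duplicate plates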
HEK293 MPD ctr-2: counter-screen for TRPC6 modulators: effect in parental HEK293 cells; shares compounds with TRPC6 inh; membrane potential dye fluorescence; membrane potential signal change, % at 10 µM; actives 51% (n = 2,400); AID 488924;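 active = membrane potential signal moves up or down beyond 5 SD from buffer-only wells, on both duplicate plates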
HEK293 MPD ctr 2-2: second check of TRPC6 modulator effects in parental HEK293 cells. inhibition, % at 10 µM. membrane potential dye fluorescence; after compound, maximal acetylcholine stimulation. shares compounds with TRPC6 inh. actives 14% (n = 2,400);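 active = membrane potential signal drops by more than 5 SD from the mean control signal, in both duplicate plates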
TRPC4 ctr mod: selectivity of TRPC6 modulators against mouse TRPC4. HEK293 TRPC4/mu-opioid, membrane potential fluorescence. actives 69% (n = 2,400). percent change from control (negative = decrease, positive = increase), % at 10 µM. shares compounds with TRPC6 inh;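 active = membrane potential signal moved up or down beyond 5 SD of buffer control wells, in both duplicate plates, actives on both sides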
TRPC4 ctr inh 2: second check of whether TRPC6 modulators also affect mouse TRPC4 | actives 55% (n = 2,400) | AID 488928 | inhibition, % at 10 µM | shares compounds with TRPC6 inh | HEK293 TRPC4/mu-opioid, membrane potential dye fluorescence; stimulated with maximal-effect DAMGO;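 active = drop in membrane potential signal beyond 5 SD of the control wells in both duplicate plates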;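 note: TRPC4 counter screen for TRPC6 hits run under conditions tuned for TRPC6 not TRPC4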
TRPC6 inh conf: mouse TRPC6 inhibitor confirmation. shares compounds with TRPC6 inh. HEK293-TRPC6, membrane potential dye, ACh-evoked depolarization. inhibition, % at 10 µM. actives 43% (n = 3,300);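 active = fluorescence ratio falls more than 5 SD below the full-stimulation control mean, in both duplicate runs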;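 note: integrated fluorescence ratio of peak minus minimum over baseline after agonist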
TRPC6 act conf: mouse TRPC6 activator confirmation. shares compounds with TRPC6 inh. HEK293-TRPC6 membrane potential dye fluorescence, FDSS. activation, % at 10 µM. actives 11% (n = 2,800);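 active = ratio signal rise beyond 5 SD above unstimulated control wells' mean, seen in both duplicate runs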
Numbers stand for hits; i = inactive; nt = no result shown; + = active, no number. In the library only some 2.3% were active in any assay of this set; here they are far more common.

SMILES	TRPC4 inh	TRPC4 potent	TRPC4 act	TRPC6 activator	TRPC6 inh	HEK293 MPD ctr-2	HEK293 MPD ctr 2-2	TRPC4 ctr mod	TRPC4 ctr inh 2	TRPC6 inh conf	TRPC6 act conf	others
Cc1cc(N2C(=O)C(O)=C(C(=O)c3ccc(C)o3)C2c2ccc([N+](=O)[O-])cc2)no1 (stereo unspecified)	i	i	i	i	i	nt	nt	nt	nt	nt	nt
Cc1ccc(S(=O)(=O)CC(=O)c2cc3cccc(C)c3oc2=O)cc1	i	i	i	i	i	nt	nt	nt	nt	nt	nt
Cn1c(=O)n(C)c2cc([N+](=O)[O-])c(N3CCN(S(=O)(=O)c4ccc5ccccc5c4)CC3)cc21	i	i	i	i	i	nt	nt	nt	nt	nt	nt
Cc1cc(C)c2c(=O)n(CC(=O)NCCCN3CCOCC3)sc2n1	i	i	i	i	i	nt	nt	nt	nt	nt	nt
Clc1ccccc1OCCCCn1ccnc1	i	i	i	i	i	nt	nt	nt	nt	nt	nt
COCCCNC(=O)c1cc2c(=O)n3cccc(C)c3nc2n(C(C)C)c1=N	i	i	i	i	-5	i	67%	i	30%	45%	i
CSc1nc(NCC(C)C)c2c3c(sc2n1)CN(C)CC3	i	i	i	i	i	nt	nt	nt	nt	nt	nt
Cc1ccc2c(ccn3cc4c(c(=O)n(C)c(=O)n4C)c23)c1	i	i	i	i	-7.2	nt	nt	nt	nt	i	i	TRPC4 spec 2=i;TRPC4 spec=-25.0%;HEK293 MPD ctr 2-1=i;HEK293 MPD ctr-1=-325.0%
O=C(CCC(=O)c1ccccc1)NC1CCCN(Cc2ccccc2F)C1 (stereo unspecified)	i	i	i	i	i	nt	nt	nt	nt	nt	nt
CN(C)CCN(C(=O)c1ccc2c(c1)CCCC2)c1nc2cc3c(cc2s1)OCCO3	i	i	i	i	i	nt	nt	nt	nt	nt	nt
COc1ccc(Cc2nnc(SCC(=O)Nc3ccc(N4CCOCC4)cc3)o2)cc1	i	i	i	i	i	nt	nt	nt	nt	nt	nt
CC1CC(C)CN(C(=O)CCNC(=O)c2ccccc2Cl)C1 (stereo unspecified)	i	i	i	i	i	nt	nt	nt	nt	nt	nt
COc1cc(C(=O)Nc2ccc3c(c2)N(C(=O)CCN(C)C)c2ccccc2CC3)cc(OC)c1OC	i	i	i	i	-8.8	i	i	i	i	58%	i
Cc1ccc(-n2c(SCC(N)=O)nnc2-c2ccc(S(=O)(=O)N3CCCCC3)cc2)c(C)c1	i	i	i	i	-6	i	i	40%	i	41%	i
Oc1ccc(-c2nccc(-c3ccccn3)n2)cc1	i	i	i	i	i	nt	nt	nt	nt	nt	nt
N#Cc1cccc2c1-c1ccccc1/C2=N/NC(N)=S	i	i	i	i	i	nt	nt	nt	nt	nt	nt
O=C(Cc1ccc([N+](=O)[O-])cc1)c1c(O)cc(O)cc1O	i	i	i	i	-5.5	-62%	i	-19%	52%	52%	i
Cc1ccc([N+](=O)[O-])c(OCCCN2CCC(Cc3ccccc3)CC2)c1	i	i	i	i	-5.17	i	i	i	73.0%	53.0%	i
CCOC(=O)Nc1ccc2c(c1)N(CCCN(C)C)c1ccccc1CC2	i	i	i	i	-7.79	nt	nt	nt	nt	51.1%	i	TRPC4 spec 2=i;TRPC4 spec=i;HEK293 MPD ctr 2-1=i;HEK293 MPD ctr-1=i
O=C1/C(=C\c2cc(Cl)c(O)c(Cl)c2)SC(=S)N1Cc1ccccc1	i	35	97	152	i	+	i	538%	i	i	594%
COc1ccc(OC)c(CN2CCC(CO)(CCOc3ccccc3)CC2)c1	i	i	i	i	i	nt	nt	nt	nt	nt	nt
CN(C)CCn1c(C(=O)Nc2ccccc2)cc2ccccc21	i	i	i	i	-7.83	nt	nt	nt	nt	i	i	TRPC4 spec 2=48.5%;TRPC4 spec=-17.1%;HEK293 MPD ctr 2-1=i;HEK293 MPD ctr-1=-235.0%
CC(C)(C)NC(=S)N/N=C\c1ccc(-c2ccc([N+](=O)[O-])cc2)o1	i	16	i	18	i	i	i	51%	i	i	i
c1ccc(CN2CCN(C3=Nc4cccc5cccc3c45)CC2)cc1	i	i	i	i	-8.17	-191.0%	i	-50.5%	71.5%	68.0%	i
CN1CCCN=C1COC(=O)C(O)(c1ccccc1)C1CCCCC1 (stereo unspecified)	i	i	i	i	-7	nt	nt	nt	nt	91%	i	TRPC4 spec 2=i;TRPC4 spec=0.2%;HEK293 MPD ctr 2-1=36%;HEK293 MPD ctr-1=i
SMILES	TRPC4 inh	TRPC4 potent	TRPC4 act	TRPC6 activator	TRPC6 inh	HEK293 MPD ctr-2	HEK293 MPD ctr 2-2	TRPC4 ctr mod	TRPC4 ctr inh 2	TRPC6 inh conf	TRPC6 act conf	others
[O-]/[N+](=C\c1ccncc1)c1ccc(Br)cc1	i	i	i	i	i	nt	nt	nt	nt	nt	nt
CS(=O)(=O)N(CC(=O)Nc1ccc2c(c1)OCCO2)Cc1ccc(Cl)cc1	i	i	i	i	i	nt	nt	nt	nt	nt	nt
CCCCCCCCCCCCOC(=O)C[N+](C)(C)C	-6	i	i	i	-6.9	nt	nt	nt	nt	56%	i	TRPC4 spec 2=i;TRPC4 spec=0.8%;HEK293 MPD ctr 2-1=324%;HEK293 MPD ctr-1=i
Cc1c(C(=O)N/N=C/c2cccs2)nnn1-c1nonc1N	i	i	i	i	i	nt	nt	nt	nt	nt	nt
Nc1nonc1C(=O)NCCNCc1ccccc1OCc1ccc(F)cc1	i	i	i	i	-6.31	141.0%	i	12.5%	86.5%	46.5%	nt
CN(C)N(Cc1ccccc1)C(=O)C(O)(c1ccccc1)c1ccccc1	i	i	i	i	i	nt	nt	nt	nt	nt	nt
Cc1nn2c(NCCN(C)C)c3c(nc2c1-c1ccccc1)CCCC3	i	i	i	i	-7.3	-192%	i	-36%	52%	48%	i
O=C(CN1CCN(Cc2ccccc2)CC1)Nc1ccc([N+](=O)[O-])cc1C(=O)Nc1ccccc1F	i	i	i	i	-5.1	i	i	i	70%	38%	i
Cc1ccc2c(c1)CCCN2C(=O)NC1CCCCC1	i	i	i	i	-6.9	nt	nt	nt	nt	i	i	TRPC4 spec 2=i;TRPC4 spec=i;HEK293 MPD ctr 2-1=i;HEK293 MPD ctr-1=i

Screens: PubChem, Johns Hopkins Ion Channel Center
